Calls of active or inactive are those of the source. The rule behind the calls is not given here.
What was measured:
[1] = target: T1, Nuclear factor NF-kappa-B complex (Homo sapiens) (UniProt Q00653+P19838+Q04206); test: Activation of NF-kappaB in human THP1-Blue NF-kappaB cells co-expressing NFkappaB-inducible SEAP assessed as increase in SEAP activity at 5 uM measured after 20 hrs by quanti-blue based colorimetric assay relative to control; type: cell-based; conditions: filed as activator
How it was run: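 THP1-Blue NF-κB reporter cells plated at 10^5/well in RPMI with 10% FBS, penicillin/streptomycin and Normocin. Compound added at 5 μM final (0.5% DMSO), then incubated 20 h. Secreted SEAP in the supernatant was read colorimetrically with QuantiBlue at 630 nm. Two-point normalization set vehicle (0.5% DMSO) as 100% and a reference activator as 200%.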

THP-1 = test: Cytotoxicity against human THP-1 cells assessed as cell viability at 5 uM measured after 18 hrs by MTT assay relative to control; type: cell-based; conditions: thp-1, 18 h
How it was run: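 THP-1 cells were plated at 10^5/well in RPMI with 10% FBS and penicillin/streptomycin, then given compound at 5 μM final (0.5% DMSO) for 18 h. MTT at 0.5 mg/mL was added for 4–6 h, followed by SDS/HCl lysis buffer overnight. Absorbance was read at 570 nm against a 650 nm reference. Viability was normalized to DMSO as 100%.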

[2] = target: T1, Nuclear factor NF-kappa-B complex (Homo sapiens); test: Activation of NF-kappaB in human THP-1 cells assessed as increase in IL-8 production in the presence of LPS at 5 uM measured by ELISA relative to control; type: cell-based; conditions: filed as activator
How it was run: (§1)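 THP-1 cells and BMDCs from the femurs and tibias of C57BL/6 mice were treated overnight with compound (5 μM) or vehicle (0.5% DMSO), with or without LPS at 1 ng/mL. Secreted IL-8 (THP-1) and IL-12 (BMDC) in the supernatant were measured by ELISA.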

BMDC [3] = test: Activation of NF-kappaB in mouse BMDC cells assessed as enhanced IL-12 production in the presence of LPS at 5 uM measured by ELISA relative to control; type: cell-based; conditions: filed as activator; how it was run: as §1
Mus musculus = organism: Mus musculus; test: Co-adjuvanticity in MPLA/OVA-immunized BALB/c mouse assessed as increase in ovalbumin specific IgG production at 50 nmol treated on day 0 and 21 measured after 28 days by ELISA; type: functional, organism-based; conditions: time 28.0 day
How it was run: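 BALB/c mice aged 7–9 weeks, n=5 per group, were injected into the gastrocnemius muscle on days 0 and 21. Mice were bled on day 28 and OVA-specific IgG titers measured by ELISA. Groups were compared with one-way ANOVA and Dunnett's post hoc test.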

BMDC [4] = test: Activation of NF-kappaB in mouse BMDC cells assessed as enhanced IL-12 production at 5 uM measured by ELISA relative to control; type: cell-based; how it was run: as §1

T1 sequence (P19838 whole entry, looked up): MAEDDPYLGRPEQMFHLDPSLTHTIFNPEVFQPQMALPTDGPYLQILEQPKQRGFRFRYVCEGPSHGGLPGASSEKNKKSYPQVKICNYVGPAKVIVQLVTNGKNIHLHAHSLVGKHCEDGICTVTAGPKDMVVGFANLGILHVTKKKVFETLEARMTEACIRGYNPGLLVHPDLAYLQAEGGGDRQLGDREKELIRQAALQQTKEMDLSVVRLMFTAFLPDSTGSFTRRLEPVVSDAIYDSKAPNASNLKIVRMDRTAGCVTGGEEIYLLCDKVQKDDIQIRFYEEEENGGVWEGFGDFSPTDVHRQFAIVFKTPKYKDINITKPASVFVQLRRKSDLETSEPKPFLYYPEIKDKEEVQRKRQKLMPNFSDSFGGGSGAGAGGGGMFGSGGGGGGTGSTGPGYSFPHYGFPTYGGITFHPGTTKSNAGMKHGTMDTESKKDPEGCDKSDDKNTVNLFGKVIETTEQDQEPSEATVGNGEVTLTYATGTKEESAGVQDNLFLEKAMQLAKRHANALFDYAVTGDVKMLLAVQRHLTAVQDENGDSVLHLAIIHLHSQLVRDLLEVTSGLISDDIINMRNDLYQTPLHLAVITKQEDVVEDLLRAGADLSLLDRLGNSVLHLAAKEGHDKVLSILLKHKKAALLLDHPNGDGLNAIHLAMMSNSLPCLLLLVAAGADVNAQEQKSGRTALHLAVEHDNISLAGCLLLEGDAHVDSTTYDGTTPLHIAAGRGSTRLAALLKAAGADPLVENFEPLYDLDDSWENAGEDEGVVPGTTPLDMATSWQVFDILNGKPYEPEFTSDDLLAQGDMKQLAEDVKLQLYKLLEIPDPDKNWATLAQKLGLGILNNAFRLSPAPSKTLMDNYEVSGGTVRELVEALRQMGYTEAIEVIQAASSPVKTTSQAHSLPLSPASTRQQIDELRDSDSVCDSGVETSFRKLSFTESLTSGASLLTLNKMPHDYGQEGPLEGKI
T1 sequence (Q00653 whole entry, looked up): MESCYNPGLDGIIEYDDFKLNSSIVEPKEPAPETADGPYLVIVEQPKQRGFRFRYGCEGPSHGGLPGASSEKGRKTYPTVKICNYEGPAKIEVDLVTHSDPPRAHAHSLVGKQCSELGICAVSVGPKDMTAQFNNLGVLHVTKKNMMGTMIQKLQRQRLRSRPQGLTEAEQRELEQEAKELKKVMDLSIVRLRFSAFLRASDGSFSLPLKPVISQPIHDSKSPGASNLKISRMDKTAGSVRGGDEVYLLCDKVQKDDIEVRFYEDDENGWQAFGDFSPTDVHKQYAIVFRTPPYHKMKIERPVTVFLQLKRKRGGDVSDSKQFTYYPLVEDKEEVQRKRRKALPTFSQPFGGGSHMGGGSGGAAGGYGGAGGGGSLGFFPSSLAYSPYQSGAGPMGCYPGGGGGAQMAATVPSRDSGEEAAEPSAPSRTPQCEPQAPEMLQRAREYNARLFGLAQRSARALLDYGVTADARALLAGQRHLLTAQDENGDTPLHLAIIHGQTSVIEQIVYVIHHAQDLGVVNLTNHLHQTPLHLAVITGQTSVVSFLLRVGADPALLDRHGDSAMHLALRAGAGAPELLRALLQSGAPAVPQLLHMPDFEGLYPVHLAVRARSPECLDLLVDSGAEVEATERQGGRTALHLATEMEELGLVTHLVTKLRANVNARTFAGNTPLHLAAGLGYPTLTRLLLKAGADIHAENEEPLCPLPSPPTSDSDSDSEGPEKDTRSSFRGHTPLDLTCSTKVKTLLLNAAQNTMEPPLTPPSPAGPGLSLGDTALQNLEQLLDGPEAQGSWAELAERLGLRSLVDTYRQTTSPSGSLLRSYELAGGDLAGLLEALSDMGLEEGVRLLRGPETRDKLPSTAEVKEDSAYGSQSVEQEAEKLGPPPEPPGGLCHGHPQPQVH
T1 sequence (Q04206 whole entry, looked up): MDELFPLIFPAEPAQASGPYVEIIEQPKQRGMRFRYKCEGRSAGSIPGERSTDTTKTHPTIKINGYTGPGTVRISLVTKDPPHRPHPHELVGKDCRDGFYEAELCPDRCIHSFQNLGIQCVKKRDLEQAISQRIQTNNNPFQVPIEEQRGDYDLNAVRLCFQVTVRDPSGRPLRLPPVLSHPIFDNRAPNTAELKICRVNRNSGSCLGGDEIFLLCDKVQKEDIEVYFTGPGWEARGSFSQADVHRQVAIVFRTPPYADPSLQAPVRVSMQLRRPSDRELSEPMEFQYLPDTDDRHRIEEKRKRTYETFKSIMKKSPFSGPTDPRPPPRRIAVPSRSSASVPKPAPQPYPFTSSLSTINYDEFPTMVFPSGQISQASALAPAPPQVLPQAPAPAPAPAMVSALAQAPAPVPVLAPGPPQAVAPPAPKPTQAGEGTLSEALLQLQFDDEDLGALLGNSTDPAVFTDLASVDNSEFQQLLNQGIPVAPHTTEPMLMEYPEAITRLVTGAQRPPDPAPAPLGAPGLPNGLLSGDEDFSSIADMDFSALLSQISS

Row | SMILES | Activity [1] | Activity [2] | Activity (THP-1) | Activity (BMDC [3]) | Activity (Mus musculus) | Activity (BMDC [4])
1 | CCCC1CCN(S(=O)(=O)c2ccc(C(=O)Nc3nc(-c4cc(C)ccc4C)cs3)cc2)CC1 | 517% | Active | 111% | Active | Active | inactive
2 | CCCC#Cc1sc(NC(=O)c2ccc(S(=O)(=O)N3CCCCC3)cc2)nc1-c1cc(C)ccc1C | 393% | Active | 106% | Active | Active | inactive

Further lines, with some results ahead:

Row | Activity [1] | Activity [2] | SMILES | Activity (THP-1) | Activity (BMDC [3]) | Activity (Mus musculus) | Activity (BMDC [4])
3 | 254% | Active | Cc1ccc(Br)c(-c2csc(NC(=O)c3ccc(S(=O)(=O)N4CCCCC4)cc3)n2)c1 | 98% | Active |  | inactive
4 | 200% | Active | Cc1ccc(C)c(-c2csc(NC(=O)c3ccc(S(=O)(=O)N4CCCCC4)cc3)n2)c1 | 103% | Active |  | inactive
5 | 159% |  | Cc1ccc(C)c(-c2nc(NC(=O)c3ccc(S(=O)(=O)N4CCCCC4)cc3)sc2C)c1 | 97% |  |  | 
